Measurements taken from ChEMBL document CHEMBL1141285, “Antimicrobial compounds from the Australian desert plant Eremophila neglecta” (2007).
Values after ≈ are worked out from the molar mass of the structure shown. Active and inactive are the calls of the source. No cut-off for these calls is given here.

Columns and labels:
[1] = test system: Pseudomonas aeruginosa; test: Antimicrobial activity against Pseudomonas aeruginosa ATCC 27853 at 621.5 uM by broth microdilution method; format: functional, organism-based
[2] = test system: Escherichia coli; test: Antimicrobial activity against Escherichia coli ATCC 25922 at 621.5 uM by broth microdilution method; format: functional, organism-based
[3] = test system: Staphylococcus aureus; test: Antimicrobial activity against Staphylococcus aureus ATCC 25923 by broth microdilution method; format: functional
Outline: (§1)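 Broth microdilution in cation-adjusted MH II broth with 2% DMSO in the 2-fold serial dilutions (final 1% v/v), done in duplicate. Bacteria grown on 5% sheep blood agar at 37 °C. Final inoculum 5 × 10^5 CFU/mL. Plates shaken 10 min, then incubated overnight at 37 °C. MIC is the lowest concentration with no growth in both duplicate wells.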

[4] = test system: Streptococcus pyogenes; test: Antimicrobial activity against Streptococcus pyogenes ATCC 10389 by broth microdilution method; format: functional
Outline: as §1, with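 “brain heart infusion” for “cation-adjusted MH II”, “duplicate.” for “duplicate. Bacteria grown on 5% sheep blood agar at 37 °C.”, “°C with 5% CO2.” for “°C.”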

[5] = test system: Salmonella typhimurium; test: Antimicrobial activity against Salmonella Typhimurium ATCC 13311 at 621.5 uM by broth microdilution method; format: functional, organism-based; conditions: Salmonella enterica subsp. enterica serovar Typhimurium
[6] = test system: Staphylococcus aureus; test: Antimicrobial activity against Staphylococcus aureus ATCC 29213 by broth microdilution method; format: functional; outline: as §1
[7] = test system: Streptococcus pneumoniae; test: Antimicrobial activity against Streptococcus pneumoniae ATCC 49619 by broth microdilution method; format: functional
Outline: as §1, with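 “brain heart infusion” for “cation-adjusted MH II”, “duplicate.” for “duplicate. Bacteria grown on 5% sheep blood agar at 37 °C.”, “°C with 5% CO2.” for “°C.”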

[8] = test system: Staphylococcus aureus; test: Antimicrobial activity against Staphylococcus aureus ATCC 29213 by broth microdilution method
[9] = test system: Staphylococcus aureus; test: Antimicrobial activity against Staphylococcus aureus ATCC 29213 at 621.5 uM by broth microdilution method; format: functional, organism-based

Molecule | Activity [1] | Activity [2] | MBC [3] [µM] | MIC [3] [µM] | MBC [4] [µM] | MIC [4] [µM] | Activity [5] | MBC [6] [µM] | MIC [6] [µM] | MBC [7] [µM] | MIC [7] [µM] | MIC [8] [µM] | Activity [9]
CC(C)=CCC[C@H](C)[C@@H]1CC[C@@H](C)c2c(O)cc(C(=O)O)cc21 | inactive | inactive | 99 (≈ 31.3 µg/mL) | 49.3 (≈ 15.6 µg/mL) | 99 (≈ 31.3 µg/mL) | 24.7 (≈ 7.82 µg/mL) | inactive | 49.3 (≈ 15.6 µg/mL) | 49.3 (≈ 15.6 µg/mL) | 49.3 (≈ 15.6 µg/mL) | 24.7 (≈ 7.82 µg/mL) |  | 
CN[C@H](CC(C)C)C(=O)N[C@H]1C(=O)N[C@@H](CC(N)=O)C(=O)N[C@H]2C(=O)N[C@H]3C(=O)N[C@H](C(=O)N[C@H](C(=O)O)c4cc(O)cc(O)c4-c4cc3ccc4O)[C@H](O)c3ccc(c(Cl)c3)Oc3cc2cc(c3O[C@@H]2O[C@H](CO)[C@@H](O)[C@H](O)[C@H]2O[C@H]2C[C@](C)(N)[C@H](O)[C@H](C)O2)Oc2ccc(cc2Cl)[C@H]1O [VANCOMYCIN] |  |  |  |  |  |  |  |  |  |  |  | 0.7 (≈ 1.01 µg/mL) | 
CC(=O)OCc1cc(O)c2c(c1)[C@H]([C@@H](C)CCC=C(C)C)C[C@H](OC(C)=O)[C@H]2C |  |  |  |  |  |  |  |  |  |  |  |  | inactive
CC(C)=CCC[C@H](C)[C@@H]1CC[C@@H](C)c2c(O)cc(CO)cc21 | inactive | inactive | 25.8 (≈ 7.8 µg/mL) | 25.8 (≈ 7.8 µg/mL) | 12.9 (≈ 3.9 µg/mL) | 12.9 (≈ 3.9 µg/mL) | inactive | 25.8 (≈ 7.8 µg/mL) | 25.8 (≈ 7.8 µg/mL) | 12.9 (≈ 3.9 µg/mL) | 12.9 (≈ 3.9 µg/mL) |  | 
GENTAMICIN |  |  |  |  |  |  |  |  | 1 |  |  |  | 
CC(C)=CCCC1=COC2=C(C)C(=O)C(=O)c3c(C)ccc1c32 | inactive | inactive | 50.6 (≈ 15.6 µg/mL) | 25.3 (≈ 7.8 µg/mL) | 203 (≈ 62.6 µg/mL) | 102 (≈ 31.3 µg/mL) | inactive | 203 (≈ 62.6 µg/mL) | 25.3 (≈ 7.8 µg/mL) | 12.7 (≈ 3.92 µg/mL) | 6.5 (≈ 2 µg/mL) |  | 
